Data set [1] has as its target Xanthine dehydrogenase/oxidase (Homo sapiens, UniProt P47989). Kind of data set: Inhibition of xanthine oxidase by in vitro enzymatic assay in presence of xanthine. The procedure, abridged:
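Cell-free Amplex Red read-out: xanthine oxidase incubated in PBS with Amplex Red, HRP and cofactors; ROS production started by adding xanthine. Compound at rising concentrations from 1 nM to 100 μM, 20 min at 37 °C, then read on a plate reader. Background taken without enzyme or without agonist. Ki by Cheng-Prusoff, mean of at least three experiments run in triplicate.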

Data set [2] in a line: Intrinsic clearance in Sprague-Dawley rat liver microsomes assessed per mg of protein at 0.5 uM. It counts as ADME, Microsome. In short, it runs like this: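 Phase I stability assay in pooled liver microsomes (human: male and female; rat: male Sprague-Dawley). Microsomes at 0.5 mg/mL final in 0.1 M phosphate pH 7.4. Compound 0.5 μM final, 0.25% DMSO. Preincubated at 37 °C, reaction started with 1 mM NADPH. Sampled at 0, 5, 15, 30 and 45 min, with a 45 min minus-NADPH control. Methanol quench with internal standard, LC/MS-MS, intrinsic clearance calculated.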
(Microsomes from liver hold many membrane-bound enzymes, among them those of drug oxidation.)

In a further data set the target is Cytochrome P450 3A4 (Homo sapiens, UniProt P08684). Kind of data set: Inhibition of human CYP3A4. It counts as ADME. The procedure, abridged: (§1)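 Recombinant human CYP isoforms with isoform-specific probe substrates and NADPH. Compound at 0.1–25 μM, final DMSO 0.3%. Metabolites measured by mass spectrometry, except CYP1A2, which used a fluorescent metabolite. IC50 derived from the decrease in metabolite formation compared with vehicle control.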

A short description of data set [3]: AUC (infinity) in Sprague-Dawley rat at 10 mg/kg, po. It counts as ADME, organism-based. Details: time infinity, dose 10 mg/kg, route oral. Particulars: plasma. The procedure, abridged:
(§2)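 Parallel design with six male rats: three given 5 mg/kg iv in EDPW (10% EtOH, 10% DMA, 30% PG, 50% water), three given 10 mg/kg orally in aqueous 0.5% CMC with 0.25% Tween 20. Carotid cannula blood sampled up to 24 h. Plasma levels by LC/MS/MS (LLOQ 1.00 ng/mL). Noncompartmental analysis.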

Data set [4] is described as follows: Oral bioavailability in Sprague-Dawley rat at 10 mg/kg. It counts as ADME, organism-based. To be noted: in vivo. In short, it runs like this:
(§3)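 Parallel design in male rats, three per group. Group 1: 5 mg/kg iv in EDPW (10% EtOH, 10% DMA, 30% PG, 50% water). Group 2: 10 mg/kg oral in aqueous 0.5% CMC with 0.25% Tween 20. Carotid cannula blood drawn up to 24 h. Plasma measured by LC/MS/MS (LLOQ 1.00 ng/mL), noncompartmental analysis.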

Data set [5] is described as follows: Tmax in Sprague-Dawley rat at 10 mg/kg, po. It counts as ADME, organism-based. Set-up: dose 10 mg/kg, route oral. To be noted: in vivo. The procedure, abridged: as §3
A short description of data set [6]: AUC (infinity) in Sprague-Dawley rat at 5 mg/kg, iv. It counts as ADME, organism-based. Details: time infinity, dose 5 mg/kg, route intravenous. To be noted: plasma. The procedure, abridged: as §2
A further data set addresses NADPH oxidase 1 (Homo sapiens, UniProt Q9Y5S8). In words: Inhibition of human NOX1 overexpressed in […] cell membrane assessed as ROS production by cell free assay in presence of NADPH. To be noted: in the assay text read “T-REx-CHO cell membrane” for “human PMN cell membrane”. In short, it runs like this:
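Membranes from T-REx-CHO cells stably co-transfected with human NOX1, p22, NOXA1 and NOXO1, induced with tetracycline (1 μg/mL, 24 h), prepared on a 17/40% sucrose gradient. Incubated in PBS with Amplex Red, HRP and cofactors, then NADPH added. Compound at 1 nM–100 μM, 20 min at 37 °C. Ki by Cheng-Prusoff, at least three experiments in triplicate.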

Data set [7] in a line: Volume of distribution at steady state in Sprague-Dawley rat at 5 mg/kg, iv. It counts as ADME, organism-based. Details: dose 5 mg/kg, route intravenous. Particulars: in vivo, read-out: Vdss. The procedure, abridged: as §3
For the next data set, the system named is Mus musculus. Kind of data set: Toxicity in mouse up to 1000 mg/kg, po over 2 weeks. To be noted: in vivo, 336 h. Details: dose 1000 mg/kg, route oral. It counts as organism-based. The procedure, abridged: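 Dose range finding in mice, given orally for 2 weeks at up to 1000 mg/kg.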
The target of data set [8] is Mitogen-activated protein kinase kinase kinase 5 (Homo sapiens) (UniProt Q99683). Kind of data set: Inhibition of human ASK1 at 10 uM.
Sequence of Mitogen-activated protein kinase kinase kinase 5 (Homo sapiens) (Q99683 whole entry): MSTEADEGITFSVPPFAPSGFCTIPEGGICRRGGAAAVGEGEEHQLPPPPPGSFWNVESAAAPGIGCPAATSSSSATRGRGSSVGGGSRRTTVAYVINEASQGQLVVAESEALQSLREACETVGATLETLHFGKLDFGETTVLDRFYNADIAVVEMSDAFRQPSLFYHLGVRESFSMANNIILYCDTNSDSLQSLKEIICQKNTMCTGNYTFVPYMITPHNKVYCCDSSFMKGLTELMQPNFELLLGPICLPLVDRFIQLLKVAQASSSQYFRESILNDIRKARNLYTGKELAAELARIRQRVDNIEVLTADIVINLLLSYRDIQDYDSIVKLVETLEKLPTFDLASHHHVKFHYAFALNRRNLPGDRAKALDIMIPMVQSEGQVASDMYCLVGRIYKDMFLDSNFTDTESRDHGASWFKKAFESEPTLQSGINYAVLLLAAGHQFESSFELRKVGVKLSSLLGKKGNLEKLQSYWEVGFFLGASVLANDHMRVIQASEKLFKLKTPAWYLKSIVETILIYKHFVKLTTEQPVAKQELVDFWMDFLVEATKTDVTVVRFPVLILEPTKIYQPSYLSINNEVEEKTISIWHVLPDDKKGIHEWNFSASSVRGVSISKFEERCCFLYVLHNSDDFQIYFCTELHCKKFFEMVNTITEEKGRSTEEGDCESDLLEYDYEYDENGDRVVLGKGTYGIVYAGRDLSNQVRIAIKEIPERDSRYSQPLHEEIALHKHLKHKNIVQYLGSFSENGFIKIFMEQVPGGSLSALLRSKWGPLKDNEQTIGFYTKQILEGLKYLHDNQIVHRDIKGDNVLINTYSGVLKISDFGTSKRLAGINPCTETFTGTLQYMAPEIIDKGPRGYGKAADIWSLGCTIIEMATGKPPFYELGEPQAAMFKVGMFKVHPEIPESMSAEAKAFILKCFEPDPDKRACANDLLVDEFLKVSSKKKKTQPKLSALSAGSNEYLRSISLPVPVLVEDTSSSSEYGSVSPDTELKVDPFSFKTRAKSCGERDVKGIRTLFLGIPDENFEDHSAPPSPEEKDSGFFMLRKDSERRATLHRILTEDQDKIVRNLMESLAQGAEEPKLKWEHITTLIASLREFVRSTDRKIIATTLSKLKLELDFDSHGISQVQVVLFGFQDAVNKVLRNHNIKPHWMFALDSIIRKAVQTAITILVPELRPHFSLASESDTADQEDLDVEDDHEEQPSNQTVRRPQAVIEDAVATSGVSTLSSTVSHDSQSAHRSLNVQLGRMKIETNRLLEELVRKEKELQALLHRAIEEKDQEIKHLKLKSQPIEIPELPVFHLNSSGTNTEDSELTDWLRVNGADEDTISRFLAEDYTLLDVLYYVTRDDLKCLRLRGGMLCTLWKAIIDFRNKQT
A short description of data set [9]: Inhibition of sodium channel at 10 uM.
Data set [10] addresses Protein kinase C beta type (Homo sapiens) (UniProt P05771). Kind of data set: Inhibition of human PKCbeta at 10 uM.
In data set [11] the target is Protein kinase C delta type (Homo sapiens) (UniProt Q05655). In words: Inhibition of human PKCdelta at 10 uM.
Sequence of Protein kinase C delta type (Homo sapiens) (Q05655 whole entry, looked up, canonical isoform): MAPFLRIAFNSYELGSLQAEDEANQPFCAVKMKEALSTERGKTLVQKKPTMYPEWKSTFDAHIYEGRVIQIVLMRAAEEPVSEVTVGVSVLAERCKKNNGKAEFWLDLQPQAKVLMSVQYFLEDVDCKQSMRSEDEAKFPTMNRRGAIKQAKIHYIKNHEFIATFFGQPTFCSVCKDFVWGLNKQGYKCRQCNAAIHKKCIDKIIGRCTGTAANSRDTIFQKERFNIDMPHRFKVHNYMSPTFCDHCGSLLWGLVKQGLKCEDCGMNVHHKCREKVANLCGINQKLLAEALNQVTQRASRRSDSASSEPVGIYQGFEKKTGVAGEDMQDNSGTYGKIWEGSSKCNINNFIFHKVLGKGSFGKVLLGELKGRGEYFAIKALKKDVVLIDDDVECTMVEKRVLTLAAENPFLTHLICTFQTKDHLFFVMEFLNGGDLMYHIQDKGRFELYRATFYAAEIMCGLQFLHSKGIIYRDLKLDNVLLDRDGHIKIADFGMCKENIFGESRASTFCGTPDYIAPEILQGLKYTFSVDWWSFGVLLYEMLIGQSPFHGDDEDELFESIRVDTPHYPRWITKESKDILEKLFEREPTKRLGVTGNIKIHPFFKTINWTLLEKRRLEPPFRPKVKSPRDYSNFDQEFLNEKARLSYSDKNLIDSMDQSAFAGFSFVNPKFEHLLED
Data set [12] concerns the target Phosphatidylinositol 4,5-bisphosphate 3-kinase catalytic subunit beta isoform (Homo sapiens) (UniProt P42338). Kind of data set: Inhibition of PI3Kbeta at 10. To be noted: concentration not given here.
Data set [13] deals with Phosphatidylinositol 4,5-bisphosphate 3-kinase catalytic subunit delta isoform (Homo sapiens) (UniProt O00329). Kind of data set: Inhibition of PI3Kdelta at 10. Particulars: concentration not given here.
The target of data set [14] is Nitric oxide synthase, inducible (Homo sapiens) (UniProt P35228). Kind of data set: Inhibition of iNOS at 10 uM.
Sequence of Nitric oxide synthase, inducible (Homo sapiens) (P35228 whole entry): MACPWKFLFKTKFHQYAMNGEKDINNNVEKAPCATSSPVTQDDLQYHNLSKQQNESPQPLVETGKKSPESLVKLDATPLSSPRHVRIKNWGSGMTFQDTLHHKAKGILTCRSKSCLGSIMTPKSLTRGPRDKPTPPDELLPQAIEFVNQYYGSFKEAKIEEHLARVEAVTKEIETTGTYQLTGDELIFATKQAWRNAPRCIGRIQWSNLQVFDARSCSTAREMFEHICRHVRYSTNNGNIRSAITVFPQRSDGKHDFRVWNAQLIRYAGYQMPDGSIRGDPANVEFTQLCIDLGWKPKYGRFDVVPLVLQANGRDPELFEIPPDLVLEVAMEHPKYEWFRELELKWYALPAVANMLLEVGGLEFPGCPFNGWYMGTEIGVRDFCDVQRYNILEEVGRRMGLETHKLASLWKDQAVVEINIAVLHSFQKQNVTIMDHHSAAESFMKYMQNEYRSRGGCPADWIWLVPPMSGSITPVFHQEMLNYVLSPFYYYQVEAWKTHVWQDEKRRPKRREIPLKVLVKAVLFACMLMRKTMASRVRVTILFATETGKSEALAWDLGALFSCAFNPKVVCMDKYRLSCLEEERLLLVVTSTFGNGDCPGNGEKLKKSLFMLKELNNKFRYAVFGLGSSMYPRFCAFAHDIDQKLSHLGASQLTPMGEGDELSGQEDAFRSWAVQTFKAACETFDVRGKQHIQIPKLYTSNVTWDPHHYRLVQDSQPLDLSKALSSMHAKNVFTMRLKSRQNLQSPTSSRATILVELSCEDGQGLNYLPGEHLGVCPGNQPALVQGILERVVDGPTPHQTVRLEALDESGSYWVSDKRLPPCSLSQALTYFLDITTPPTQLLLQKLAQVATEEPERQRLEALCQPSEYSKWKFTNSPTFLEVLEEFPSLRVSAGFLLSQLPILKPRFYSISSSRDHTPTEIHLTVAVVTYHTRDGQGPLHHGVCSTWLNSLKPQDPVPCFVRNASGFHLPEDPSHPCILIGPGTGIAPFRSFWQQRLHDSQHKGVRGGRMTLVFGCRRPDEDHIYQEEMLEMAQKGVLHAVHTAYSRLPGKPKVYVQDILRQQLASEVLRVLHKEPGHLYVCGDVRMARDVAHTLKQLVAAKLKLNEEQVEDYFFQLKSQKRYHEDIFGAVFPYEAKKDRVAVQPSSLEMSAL
Another data set concerns the target Cytochrome P450 2D6 (Homo sapiens, UniProt P10635). In words: Inhibition of human CYP2D6. It counts as ADME. The procedure, abridged: as §1
The target in the next data set is Cytochrome P450 1A2 (Homo sapiens, UniProt P05177). Kind of data set: Inhibition of human CYP1A2. It counts as ADME. The procedure, abridged:
as §1

In data set [15] the target is Nitric oxide synthase, endothelial (Homo sapiens) (UniProt P29474). Kind of data set: Inhibition of eNOS at 10 uM.

Structures are written as SMILES. Bounds are passed on as bounds.

Sequence of Protein kinase C beta type (Homo sapiens) (P05771 2-671 limits assumed): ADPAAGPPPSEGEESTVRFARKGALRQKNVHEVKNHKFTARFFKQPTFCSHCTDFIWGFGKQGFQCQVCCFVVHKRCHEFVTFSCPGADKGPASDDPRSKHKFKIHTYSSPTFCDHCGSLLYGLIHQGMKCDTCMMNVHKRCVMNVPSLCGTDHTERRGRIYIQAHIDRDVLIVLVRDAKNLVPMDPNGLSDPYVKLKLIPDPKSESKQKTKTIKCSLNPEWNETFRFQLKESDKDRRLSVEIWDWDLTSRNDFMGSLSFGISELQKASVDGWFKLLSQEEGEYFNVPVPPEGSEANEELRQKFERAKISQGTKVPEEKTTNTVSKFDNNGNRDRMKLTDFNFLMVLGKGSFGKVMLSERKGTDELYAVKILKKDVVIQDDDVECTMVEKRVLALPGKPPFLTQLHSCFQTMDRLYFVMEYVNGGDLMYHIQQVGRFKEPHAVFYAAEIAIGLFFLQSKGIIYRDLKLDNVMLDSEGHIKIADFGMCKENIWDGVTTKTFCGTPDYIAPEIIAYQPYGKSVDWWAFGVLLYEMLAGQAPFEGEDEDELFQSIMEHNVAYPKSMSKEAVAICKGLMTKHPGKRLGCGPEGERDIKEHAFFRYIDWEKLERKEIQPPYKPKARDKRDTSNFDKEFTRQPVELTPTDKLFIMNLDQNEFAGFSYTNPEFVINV
Sequence of NADPH oxidase 1 (Q9Y5S8 whole entry): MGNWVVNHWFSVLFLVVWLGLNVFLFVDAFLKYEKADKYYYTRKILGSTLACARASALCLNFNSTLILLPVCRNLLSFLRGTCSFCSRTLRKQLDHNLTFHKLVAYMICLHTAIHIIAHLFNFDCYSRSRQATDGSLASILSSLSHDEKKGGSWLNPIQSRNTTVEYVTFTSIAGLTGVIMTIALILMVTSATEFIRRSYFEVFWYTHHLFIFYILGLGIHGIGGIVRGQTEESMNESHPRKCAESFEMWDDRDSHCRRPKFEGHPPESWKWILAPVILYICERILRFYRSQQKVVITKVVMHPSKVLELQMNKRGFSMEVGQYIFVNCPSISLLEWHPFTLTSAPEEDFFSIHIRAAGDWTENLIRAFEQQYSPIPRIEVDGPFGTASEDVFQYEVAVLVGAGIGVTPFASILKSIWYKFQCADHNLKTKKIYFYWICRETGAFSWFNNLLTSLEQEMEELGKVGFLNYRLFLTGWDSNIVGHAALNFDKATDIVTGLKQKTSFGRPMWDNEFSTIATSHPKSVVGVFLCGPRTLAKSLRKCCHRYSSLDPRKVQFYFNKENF
Sequence of Cytochrome P450 2D6 (P10635 whole entry): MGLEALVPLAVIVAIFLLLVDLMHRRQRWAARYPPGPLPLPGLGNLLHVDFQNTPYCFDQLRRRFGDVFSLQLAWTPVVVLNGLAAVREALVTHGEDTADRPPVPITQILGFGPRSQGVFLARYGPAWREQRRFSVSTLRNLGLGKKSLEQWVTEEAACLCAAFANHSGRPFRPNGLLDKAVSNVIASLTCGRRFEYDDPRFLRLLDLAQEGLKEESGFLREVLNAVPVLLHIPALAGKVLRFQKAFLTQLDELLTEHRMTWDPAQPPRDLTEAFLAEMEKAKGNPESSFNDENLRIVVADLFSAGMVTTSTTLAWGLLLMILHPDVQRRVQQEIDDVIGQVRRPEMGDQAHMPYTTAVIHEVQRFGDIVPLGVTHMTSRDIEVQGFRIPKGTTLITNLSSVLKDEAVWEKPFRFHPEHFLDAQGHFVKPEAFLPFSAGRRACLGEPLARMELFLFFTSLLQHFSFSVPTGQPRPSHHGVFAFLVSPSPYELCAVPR

A word on the Ki: it is a measure of affinity in units of concentration, obtained from inhibition or displacement. As a reminder, the microsomal CLint is the rate of metabolic loss divided by the concentration. A lower microsomal CLint goes with greater metabolic stability. The IC50 is the midpoint of a concentration-inhibition curve. What is called AUC(0-inf) is the area under the concentration-time curve extrapolated to infinity. Broadly, the bioavailability is the share of a dose that reaches the circulation, judged against a reference dose that is usually intravenous. The Tmax is the time from dosing to the highest level. The term inhibition denotes how much of the control response was suppressed. High values mean a strong effect, low ones a weak effect. Consider `Cc1c2c(=O)n(-c3ccccc3Cl)[nH]c2cc(=O)n1Cc1ccccn1`, for which the inhibition constant (Ki) is greater than 30 µM in data set [1] and 0.16 µM on NADPH oxidase 1. The compound further showed a microsomal CLint at 0.5 µM in [2] of 70.2 µL/min/mg. Besides, the IC50 was 20.9 µM at Cytochrome P450 3A4, greater than 25 µM against Cytochrome P450 2D6 and greater than 25 µM against Cytochrome P450 1A2. The results for the area under the curve AUC(0-inf) in data set [3] and in data set [6] were 10900 ng·h/mL and 11000 ng·h/mL, respectively. For the same compound, the bioavailability in [4] amounted to 54%. Also, in data set [5], the time to peak (Tmax) came out at 1.5 h. In addition, the Vd in data set [7] stood at 1.08 L/kg. For the same compound, the Activity result in the data set on Mus musculus is recorded as “Non-toxic”. Moreover, the inhibition is 0% in data set [8]; 4% in [9]; 0% in data set [10]; 0% in [11]; 0% in data set [12]; 0% in data set [13]. Moreover, the inhibition was found to be 0% in data set [14] and 6% in data set [15].

These data come from ChEMBL document CHEMBL1275350, “First in class, potent, and orally bioavailable NADPH oxidase isoform 4 (Nox4) inhibitors for the treatment of idiopathic pulmonary fibrosis” (J Med Chem, 2010).
